Measurements collected from several papers.
Compare with care: the assays were run in different laboratories.
Target: Interferon-induced, double-stranded RNA-activated protein kinase (EIF2AK2, Homo sapiens, UniProt P19525)

SMILES | observed | mode | technique | cells | tested at | endpoint | value
Cc1ccc(NC(=O)c2ccc(C)c(C(F)(F)F)c2)cc1C#Cc1nn(C2CCC(O)CC2)c2ncnc(N)c12 (centres unmarked) | cell-free assay |  |  |  | 10 µM | remaining signal | 75%
N#Cc1ccc(Nc2ccc3[nH]c(=O)[nH]c3c2)c(Cl)c1 | cell-free assay |  | competition with immobilised ligand |  | 1 µM | remaining binding | 57%
CC/C(=N\NC(=O)NCc1cccc(O)c1)c1ccc(O)c(C)c1O | enzyme activity | inhibitor |  |  | 0.1 µM | inhibition | 8.7%
CCCCNc1ncc2c(-c3ccc(F)cc3)nn(C[C@H]3CC[C@H](N)CC3)c2n1 | target engagement in cells | inhibitor | chemoproteomics |  | 20 mM | inhibition | 8.5%
Cc1cc(NC(=O)c2cccc3cc(-c4cccc5[nH]nc(N)c45)ccc23)ccc1F | enzyme activity | inhibitor |  |  | 0.1 µM | activity vs control | 106%
Cc1ccc(C(=O)NCc2ccsc2)cc1C#Cc1cn(C(C)C)c2ncnc(N)c12 | enzyme activity | inhibitor |  |  | 1 µM | activity vs control | 97%
Cc1cnc(NC2CCOCC2)nc1-n1cnc(C(=O)NC(CN)c2cc(F)cc(Cl)c2)c1 (centres unmarked) | enzyme activity | inhibitor | radiometric |  | 1 µM | remaining activity | 39%
Nc1ncnc2occ(-c3ccc(NC(=O)Nc4cc(C(F)(F)F)ccc4F)cc3)c12 | cell-free assay | inhibitor |  |  | 20 µM | remaining signal | 54%
C[C@H]1CCN(c2nccc(-c3cnn4ncccc34)n2)C1 | binding |  |  |  | 1 µM | remaining binding | 100%
Cc1ccc(C(=O)Nc2ccc(CN3CCN(C)CC3)c(C(F)(F)F)c2)cc1C#Cc1cnc2cccnn12 | enzyme activity | inhibitor |  |  | 23.5 nM | remaining activity | 100%
Cc1nc(N2CC[C@@H](O)C2)ncc1-c1cc(C(F)(F)F)cc2[nH]ncc12 | binding |  | competition with immobilised ligand |  | 1 µM | remaining binding | 100%
c1ccc(CNc2nc(N3CCOc4ccccc43)nc3c2CCCC3)cc1 | target engagement in cells | inhibitor | chemoproteomics |  | 20 mM | inhibition | -5.4%
CN1CC(Oc2cnc(C#N)cc2-c2ccn3nc(NC(=O)C4CC4)cc3c2)C1 | enzyme activity | inhibitor |  |  | 1 µM | inhibition | 14%
CC(C)(C)c1nc(-c2cccc(NS(=O)(=O)c3c(F)cccc3F)c2F)c(-c2ccnc(N)n2)s1 | enzyme activity | inhibitor | radiometric |  | 1 µM | remaining activity | 95%
CC(C)CC(=O)N1CCc2nc(-c3ccc(Br)cc3)nc(N(C)Cc3ccccc3)c2C1 | cell-free assay |  | competition with immobilised ligand |  | 0.1 µM | remaining binding | 100%
CNc1cc(Oc2cc(C(=O)Nc3cc(N4CCN(C)CC4)cc(C(F)(F)F)c3)ccc2C)ncn1 | target engagement in cells | inhibitor | chemoproteomics | Huh-7 | 1 µM | inhibition | -13%
CC(C)(C)c1nc2c(s1)c1nc(N)ncc1c1ccc(NS(=O)(=O)c3c(F)cccc3F)c(F)c12 | enzyme activity | inhibitor | radiometric |  | 1 µM | remaining activity | 93%
